# Legend:
# [1] = Cytotoxicity against mouse J774A1 cells by MTT assay; assay type: cell-based, J774.A1
# How it was run: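 Mouse macrophage line J-774-A-1 tested for cytotoxicity. Viability was read by MTT assay. CC50 (µg/mL) was estimated by the Huber and Koella method.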
# [2] = system: Leishmania donovani; assay: Antileishmanial activity against Leishmania donovani amastigotes; assay type: functional, organism-based
# How it was run: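 Intracellular L. donovani amastigotes tested in vitro, with sodium stibogluconate, pentamidine and amphotericin B as controls. IC50 (µg/mL) was obtained by nonlinear regression of the concentration–response curve using the four-parameter Hill equation.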
# [3] = system: Leishmania donovani; assay: Antileishmanial activity against Leishmania donovani promastigotes at 10 ug/mL; assay type: functional
# How it was run: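 L. donovani promastigotes exposed in vitro to 10 µg/mL. Result expressed as percent inhibition.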
# [4] = (§1) Selectivity index, ratio of CC50 for mouse J774A1 cells to IC50 for Leishmania donovani amastigotes; assay type: functional, J774.A1
# How it was run: (§2)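 Computed as CC50 in the J-774-A-1 macrophage MTT assay divided by anti-amastigote IC50. The IC50 came from a four-parameter Hill fit of the concentration–response curve.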
# [5] = system: Leishmania donovani; assay: Antileishmanial activity against Leishmania donovani infected in hamster assessed inhibition of parasite growth at 50 mg/kg, ip for 10 days; assay type: functional; conditions: 240 h, route intraperitoneal
# How it was run: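 Hamster model (Mesocricetus auratus) infected with L. donovani. Dosed intraperitoneally at 50 mg/kg × 10. Read-out was percent inhibition of parasite growth.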
# [6] = system: Leishmania donovani; assay: Antileishmanial activity against Leishmania donovani infected in hamster assessed inhibition of parasite growth at 40 mg/kg; assay type: functional
# [7] = system: Leishmania donovani; assay: Antileishmanial activity against Leishmania donovani infected in hamster assessed inhibition of parasite growth at 8 mg/kg, iv for 5 days; assay type: functional; conditions: 120 h
# [8] = system: Leishmania donovani; assay: Antileishmanial activity against Leishmania donovani promastigotes; assay type: functional, organism-based
# [9] = system: Leishmania donovani; assay: Antileishmanial activity against Leishmania donovani infected in hamster assessed inhibition of parasite growth at 20 mg/kg; assay type: functional, organism-based; set-up: dose 20 mg/kg
# [10] = system: J774.A1; assay: as §1; assay type: functional; how it was run: as §2
# [11] = Leishmania donovani, read-out: IC50
"IC50 [2, 11]",IC50 [2],IC50 [8],Molecule,CC50 [1],inhibition at 10 µg/mL [3],Ratio CC50/IC50 [4],inhibition in vivo at 50 mg/kg [5],inhibition in vivo at 40 mg/kg [6],inhibition in vivo at 8 mg/kg [7],inhibition [9],Ratio CC50/IC50 [10]
9.97 µg/mL,,,CC(CCn1ccnc1)Oc1ccc([N+](=O)[O-])cc1C(F)(F)F (stereo unspecified),7.73 µg/mL,100%,0.97,,,,,
0.48 µg/mL,,,O=[N+]([O-])c1ccccc1OC(CCn1ccnc1)c1ccccc1 (stereo unspecified),18 µg/mL,100%,,52%,,,,
3.71 µg/mL,,,O=[N+]([O-])c1ccc(OC(Cn2ccnc2)c2ccccc2)cc1 (stereo unspecified),25.2 µg/mL,95.5%,6.79,,,,,
0.47 µg/mL,,,FC(F)(F)c1ccc(OC(CCn2ccnc2)c2ccccc2)cc1 (stereo unspecified),17.2 µg/mL,100%,36.68,60%,,,,
1.85 µg/mL,,,C[C@@H](Cn1ccnc1)[C@@H](Oc1ccc(C(F)(F)F)cc1)c1ccccc1 (relative stereo),21.7 µg/mL,100%,11.75,,,,,
4.82 µg/mL,,,O=[N+]([O-])c1ccccc1OC(COc1ccccc1)Cn1ccnc1 (stereo unspecified),36.2 µg/mL,95.5%,7.51,,,,,
3.82 µg/mL,,,O=[N+]([O-])c1ccc(OC(CCn2ccnc2)c2ccccc2)cc1 (stereo unspecified),25.1 µg/mL,99%,6.57,,,,,
2.25 µg/mL,,,O=[N+]([O-])c1ccccc1OC(Cn1ccnc1)c1ccccc1 (stereo unspecified),25.1 µg/mL,97.5%,11.17,,,,,
,Not Active,,CC(CCn1ccnc1)Oc1ccc([N+](=O)[O-])cc1F (stereo unspecified),15 µg/mL,100%,,,,,,
2.76 µg/mL,,,O=[N+]([O-])c1ccc(OC(Cn2ccnc2)c2ccccc2)c(F)c1 (stereo unspecified),21.2 µg/mL,94.6%,7.69,,,,,
12.1 µg/mL,,,N=C(N)c1ccc(OCCCCCOc2ccc(C(=N)N)cc2)cc1 [PENTAMIDINE],,,,,92%,,,
2.05 µg/mL,,,FC(F)(F)c1ccc(OC(Cn2ccnc2)c2ccccc2)cc1 (stereo unspecified),28.4 µg/mL,98.6%,13.85,46%,,,,
2.83 µg/mL,,,O=[N+]([O-])c1ccc(OC(CCn2ccnc2)c2ccccc2)c(F)c1 (stereo unspecified),25.1 µg/mL,96.3%,8.86,,,,,
0.05 µg/mL,,0.008 µg/mL,C[C@@H]1[C@H](O)[C@@H](C)/C=C/C=C/C=C/C=C/C=C/C=C/C=C/[C@H](O[C@@H]2O[C@H](C)[C@@H](O)[C@H](N)[C@@H]2O)C[C@@H]2O[C@](O)(C[C@@H](O)C[C@@H](O)[C@H](O)CC[C@@H](O)C[C@@H](O)CC(=O)O[C@H]1C)C[C@H](O)[C@H]2C(=O)O [AMPHOTERICIN B],7.24 µg/mL,,144.8,,,92.2%,,
8.43 µg/mL,,,CC(CCn1ccnc1)Oc1ccccc1[N+](=O)[O-] (stereo unspecified),> 100 µg/mL,100%,>11.86,,,,,
0.56 µg/mL,,,FC(F)(F)c1ccc(OC(COc2ccccc2)Cn2ccnc2)cc1 (stereo unspecified),17.9 µg/mL,100%,31.89,58%,,,,
2.27 µg/mL,,,C[C@@H](Cn1ccnc1)[C@@H](Oc1ccccc1[N+](=O)[O-])c1ccccc1 (relative stereo),22.1 µg/mL,95%,9.75,,,,,
5.13 µg/mL,,,O=[N+]([O-])c1ccc(OC(COc2ccccc2)Cn2ccnc2)c(F)c1 (stereo unspecified),29.6 µg/mL,98.2%,5.76,,,,,
,Not Active,,CC(CCn1ccnc1)Oc1ccc([N+](=O)[O-])cc1 (stereo unspecified),24.1 µg/mL,100%,,,,,,
,,,sodium stibogluconate,,,,,,,84.1%,6.38
8.08 µg/mL,,,CC(CCn1ccnc1)Oc1ccc(C(F)(F)F)cc1 (stereo unspecified),7.5 µg/mL,100%,0.88,,,,,
5.62 µg/mL,,,O=[N+]([O-])c1ccc(OC(COc2ccccc2)Cn2ccnc2)cc1 (stereo unspecified),28.1 µg/mL,93.8%,5,,,,,
